High-throughput results deposited in PubChem by The Scripps Research Institute Molecular Screening Center.
mABHD4 FP: inhibits mouse alpha/beta hydrolase domain 4. 370,000 compounds, 0.54% hits. inhibition, % at 8.92 µM. purified mABHD4, FP-Rh probe fluorescence polarization;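 active = inhibition exceeding the mean over every tested compound plus 3 SD, cut at about 30% in these data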
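Test system: mABHD4 protein; Read-out basis: % inhibition; Incubation: 45 min + 60 min at 25 °C; Repeats: single replicate; Technique: fluorescence polarization with parallel and perpendicular emission, 525/598 nm; Compound: 8.92 µM, single dose; Benchmarks: full inhibition S159A mutant plus DMSO, zero as sample-well median.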
PRMT1 inh: inhibitors of human PRMT1; inhibition, % at 2.79 µM; recombinant PRMT1, activity-based probe fluorescence polarization; 370,000 compounds, 1.3% hits; Q99873;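 active = inhibition above about 21% made by adding two undisclosed values, limit read from the data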
Target sequence (Q99873 whole entry, looked up): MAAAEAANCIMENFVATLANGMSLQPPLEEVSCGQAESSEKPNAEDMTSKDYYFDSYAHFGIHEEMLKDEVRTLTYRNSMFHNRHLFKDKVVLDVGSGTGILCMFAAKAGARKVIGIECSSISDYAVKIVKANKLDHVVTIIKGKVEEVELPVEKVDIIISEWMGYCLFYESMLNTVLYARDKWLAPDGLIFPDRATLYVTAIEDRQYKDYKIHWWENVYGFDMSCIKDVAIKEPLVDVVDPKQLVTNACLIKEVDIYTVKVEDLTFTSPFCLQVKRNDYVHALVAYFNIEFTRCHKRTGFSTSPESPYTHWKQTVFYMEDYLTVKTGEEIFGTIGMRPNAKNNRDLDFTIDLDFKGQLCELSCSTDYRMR
HTRA1 inhibitor: HTRA1 (human) protease inhibition. AID 504803. recombinant HTRA1, FP-rhodamine activity-based probe, fluorescence polarization. 340,000 compounds, 0.5% hits. inhibition, % at 5.96 µM. Q92743; in the data active = inhibition above about 36%
SIAE primary: blocks human sialic acid acetylesterase; Q9HAT2; SIAE FP-Rh probe binding, fluorescence polarization; inhibition, % at 9.66 µM; 370,000 compounds, 0.69% hits;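 active = inhibition above a cutoff: mean of compounds within the control limits plus 3 SD of those, cut at about 17% in these data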
TCR CD3 inh: blocks the human TCR-CD3 interaction | 360,000 compounds, 0.37% hits | TAMRA-labeled TCR probe fluorescence, biochemical | inhibition, % at 9.4 µM; in the data active = inhibition above about 19%;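 note: recombinant mutant TCR 2C K166C tagged with TAMRA read by polarization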
mABHD4 conf: confirmation of mouse ABHD4 inhibitors | shares compounds with mABHD4 FP | purified mABHD4, FP-Rh probe fluorescence polarization | inhibition, % at 8.92 µM | 1,800 compounds, 55% hits | AID 720658;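 active = mean inhibition across replicates above the hit cutoff set in the primary screen, cut at about 30% in these data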
Each line names hits and unclear results; the compound was inactive in the other large screens (follow-up assays come after a bar, where shown); ! = not confirmed by another sample. In the library only some 2.7% were active in any assay of this set; here they are far more common.

CCNc1sc(C(=O)c2cccs2)c(N)c1-c1nc2ccccc2s1	mABHD4 FP 33 | mABHD4 conf inactive
CC(C)(C)OC(=O)NCc1cc(F)ccc1/C=C/S(=O)(=O)NCc1ccc(F)cc1	none (no result: HTRA1 inhibitor, TCR CD3 inh)
Cc1ccc(N2C(=O)CC(Sc3nccc(C)n3)C2=O)cc1 (stereo not given)	none
COc1ccc(S(=O)(=O)N(C(=O)c2ccco2)c2cc3sc(=O)oc3c3ccccc23)cc1	mABHD4 FP 54, PRMT1 inh 94 | mABHD4 conf 31
Cc1cccc(Nc2cc(C)c3c(O)cccc3n2)c1C	mABHD4 FP 30 | mABHD4 conf 42
Cc1ccc(S(=O)(=O)NCC2CCC(C(=O)NCc3cccnc3)CC2)cc1 (stereo not given)	none
COC(=O)c1sc(C(F)(F)F)c(-c2ccccc2)c1S(=O)(=O)N1CCOCC1	none
CC(C)=C1C(=O)NN(c2ccc(C)c(Cl)c2)C1=O	mABHD4 FP 37 | mABHD4 conf inactive
CC(=O)C1=C(O)C(=O)N(CCc2c[nH]c3ccccc23)C1c1ccc(C)cc1 (stereo not given)	none
CC(C)=CC(=O)OCc1csc(CC(=O)Nc2ccccc2C)n1	none
COc1cc(/C=N/NC(=O)[C@H](Cc2c[nH]c3ccccc23)NC(=O)OCC(C)C)cc([N+](=O)[O-])c1O	mABHD4 FP 41, SIAE primary 33 | mABHD4 conf 49
C[C@H]1[C@@H](NC(=O)c2cccc(N(C)C)c2)CC[C@@]23CCCN2C(=O)CCC[C@@H]13	none (no result: HTRA1 inhibitor, TCR CD3 inh)
Oc1ccc(/C=N/Nc2nccnc2Cl)c(O)c1	mABHD4 FP 43 | mABHD4 conf 45
CCN(C(=S)NC(=O)c1ccco1)c1cccc2ccccc12	mABHD4 FP 36 | mABHD4 conf inactive
COc1ccc(C2C3=C(CC(C)(C)CC3=O)Oc3ncn4nc(-c5cccnc5)nc4c32)cc1 (stereo not given)	mABHD4 FP 30 | mABHD4 conf inactive
Cc1cc(O)c(CN(C)C)c2c1C(=O)/C(=C/c1ccco1)O2	none
CC(=O)c1ccc(N2CCN(C(=O)c3ccc4c(=O)[nH]c5c(C(=O)NC6CCCC6)sc(=S)n5c4c3)CC2)cc1	mABHD4 FP 34.4 (no result: HTRA1 inhibitor) | mABHD4 conf inactive
CN(C)CCOc1ccc(-c2c(-c3ccsc3)sc3ccccc23)cc1	mABHD4 FP 34 | mABHD4 conf 39
COc1ccc(/C=N\NC(=O)C2COc3ccccc3O2)cc1O (stereo not given)	none
CC1CCc2c(C(=O)NCC3CCCO3)csc2C1 (stereo not given)	none
CN(C)c1cccc(F)c1C(=O)NC(=O)Nc1ccc(Cl)cc1	none
NC(=O)CC1Nc2cccc3cccc(c23)NC1=O (stereo not given)	none
OCc1ccccc1OCc1ccccc1	none (no result: HTRA1 inhibitor)
NNc1nc2ccc(F)cc2s1	mABHD4 FP 42 | mABHD4 conf inactive
CC(C)n1cnc2c(NCc3ccccc3)cc(Cc3ccc(F)cc3)cc21	mABHD4 FP 30.7 | mABHD4 conf inactive
COc1ccc(OC)c(/C=N/NC(=O)c2cc3c(OC)cc(OC)cc3[nH]2)c1	none
Cc1ccccc1NC(=O)Cc1nc(COC(=O)CCc2ccccc2)cs1	mABHD4 FP 53 | mABHD4 conf 48
Cc1cccc(NC(=O)Nc2cc(C)cc(C)n2)c1	none
CCN(/C=N/c1sc2c(c1C#N)CCCCC2)CC	mABHD4 FP 32.3 | mABHD4 conf 35.0
Oc1ccc(Cl)cc1Nc1nc(NCC2CCCO2)c2ccccc2n1 (stereo not given)	mABHD4 FP 35 | mABHD4 conf 31
CCCCNc1c(-c2ccc(OC)c(SC(C)CC)c2)nc2ccc(C)cn12 (stereo not given)	mABHD4 FP 34! | mABHD4 conf 38
CC1=C(C#N)C(C)(C)C(C#N)=C(C)N1	none
Cc1ccc(S(=O)(=O)CC(=O)N2CC(C)OC(C)C2)cc1 (stereo not given)	none
O=[N+]([O-])c1ccccc1Nc1cccnc1	none
COCCN1Cc2cc(C(=O)OC)c3c(c2C1=O)c1ccccc1n3S(=O)(=O)c1ccc(OC)cc1	none (no result: HTRA1 inhibitor)
O=C(O)c1ccccc1Nc1cccc(OCc2ccc3ccccc3n2)c1	mABHD4 FP 36.3 | mABHD4 conf 33.3
